Test results published in ChEMBL document CHEMBL1143146, “Multicomponent reactions in fungicide research: the discovery of mandipropamid” (2008).
≈ marks a conversion by molar mass, not a printed value.

Assays:
Phytophthora infestans = assay: Antifungal activity against Phytophthora infestans in tomato late blight after 4 days; format: functional; conditions: 96 h
How it was run: (§1)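 Greenhouse trials on whole plants. Disease incidence read after incubation at 20 °C and 95% relative humidity: 4 days on tomato, 6 days on grape. Potency is given as EC80, the concentration in mg L-1 (ppm) giving 80% activity.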

Plasmopara viticola = assay: Antifungal activity against Plasmopara viticola in grape downy mildew after 6 days; format: functional; conditions: 144 h; how it was run: as §1

Structure (SMILES)	EC80 (Phytophthora infestans) [µg/mL]	EC80 (Plasmopara viticola) [µg/mL]
C#CCOc1ccc(CCNC(=O)C(NS(=O)(=O)N(C)C)c2ccc(OC)cc2)cc1OC (stereo not given)	8 (≈ 16.8 µM)	34.9 (≈ 73.4 µM)
C#CCOc1ccc(CCNC(=O)C(NS(=O)(=O)N(C)C)c2ccc(C)c(C)c2)cc1OC (stereo not given)	12.2 (≈ 25.8 µM)	28.7 (≈ 60.6 µM)
C#CCOc1ccc(CCNC(=O)C(OCC#C)c2cc(Cl)cc(Cl)c2Cl)cc1OC (stereo not given)	> 200	44.2 (≈ 91.9 µM)
C#CCOc1ccc(CCNC(=O)C(OCC#C)c2ccc3c(c2)Cc2ccccc2-3)cc1OC (stereo not given)	4.8 (≈ 10.3 µM)	19.3 (≈ 41.5 µM)
C#CCOc1ccc(CCNC(=O)C(OCC#C)c2cccs2)cc1OC (stereo not given)	2.1 (≈ 5.48 µM)	1.4 (≈ 3.65 µM)
C#CCOc1ccc(CCNC(=O)C(OCC#C)c2cc(F)c(F)c(F)c2)cc1OC (stereo not given)	26.2 (≈ 60.7 µM)	19.7 (≈ 45.7 µM)
C#CCOc1ccc(CCNC(=O)C(NS(=O)(=O)N(C)C)c2ccc(SC)cc2)cc1OC (stereo not given)	34.9 (≈ 71 µM)	16.2 (≈ 33 µM)
C#CCOc1ccc(CCNC(=O)C(OCC#C)c2cccc(Cl)c2Cl)cc1OC (stereo not given)	168 (≈ 377 µM)	25.5 (≈ 57.1 µM)
C#CCOc1ccc(CCNC(=O)C(CC2=C(C)CCCC2(C)C)OCC#C)cc1OC (stereo not given)	51.4 (≈ 117 µM)	124 (≈ 283 µM)
C#CCOc1ccc(CCNC(=O)C(OCC#C)c2ccc(Br)cc2F)cc1OC (stereo not given)	5.3 (≈ 11.2 µM)	1.8 (≈ 3.79 µM)
C#CCOc1ccc(CCNC(=O)C(NS(=O)(=O)N(C)C)c2ccc(CC)cc2)cc1OC (stereo not given)	2.6 (≈ 5.49 µM)	5.1 (≈ 10.8 µM)
C#CCOc1ccc(CCNC(=O)C(NS(=O)(=O)N(C)C)c2cccc(C)c2)cc1OC (stereo not given)	150 (≈ 326 µM)	116 (≈ 253 µM)
C#CCOc1ccc(CCNC(=O)C(OCC#C)c2ccc(F)cc2)cc1OC (stereo not given)	1.8 (≈ 4.55 µM)	3.4 (≈ 8.6 µM)
C#CCOc1ccc(CCNC(=O)C(OCC#C)c2ccc(CC)cc2)cc1OC (stereo not given)	7.5 (≈ 18.5 µM)	3.1 (≈ 7.64 µM)
C#CCOc1ccc(CCNC(=O)C(OCC#C)c2ccc(F)cc2F)cc1OC (stereo not given)	4.6 (≈ 11.1 µM)	5 (≈ 12.1 µM)
C#CCOc1ccc(CCNC(=O)C(OCC#C)c2cccc(Br)c2)cc1OC (stereo not given)	4.9 (≈ 10.7 µM)	4.9 (≈ 10.7 µM)
C#CCOc1ccc(CCNC(=O)C(NS(=O)(=O)N(C)C)c2ccc(Br)cc2)cc1OC (stereo not given)	7.8 (≈ 14.9 µM)	39.4 (≈ 75.1 µM)
C#CCOc1ccc(CCNC(=O)C(COc2ccc(C)cc2)OCC#C)cc1OC (stereo not given)	0.1 (≈ 0.237 µM)	1.8 (≈ 4.27 µM)
C#CCOc1ccc(CCNC(=O)C(COc2ccc(Cl)cc2)OCC#C)cc1OC (stereo not given)	0.02 (≈ 0.0453 µM)	0.6 (≈ 1.36 µM)
C#CCOc1ccc(CCNC(=O)C(NS(=O)(=O)N(C)C)c2ccc(Cl)cc2)cc1OC (stereo not given)	10.6 (≈ 22.1 µM)	13.8 (≈ 28.8 µM)

Structure (SMILES)	EC80 (Phytophthora infestans) [µg/mL]	EC80 (Plasmopara viticola) [µg/mL]
C#CCOc1ccc(CCNC(=O)C(OCC#C)c2cccc(F)c2)cc1OC (stereo not given)	10.2 (≈ 25.8 µM)	1.8 (≈ 4.55 µM)
C#CCOc1ccc(CCNC(=O)C(OCC#C)c2cccc(OC)c2)cc1OC (stereo not given)	46.2 (≈ 113 µM)	1.7 (≈ 4.17 µM)
C#CCOc1ccc(CCNC(=O)C(NS(=O)(=O)N(C)C)c2ccc(F)c(Cl)c2)cc1OC (stereo not given)	186 (≈ 374 µM)	59.8 (≈ 120 µM)
C#CCOc1ccc(CCNC(=O)C(NS(=O)(=O)N(C)C)c2ccc(F)c(F)c2)cc1OC (stereo not given)	110 (≈ 228 µM)	46.3 (≈ 96.2 µM)
C#CCOc1ccc(CCNC(=O)C(NS(=O)(=O)N(C)C)c2ccc(CCC)cc2)cc1OC (stereo not given)	3.1 (≈ 6.36 µM)	16.7 (≈ 34.2 µM)
C#CCOc1ccc(CCNC(=O)C(NS(=O)(=O)N(C)C)c2ccc(C(C)C)cc2)cc1OC (stereo not given)	26.2 (≈ 53.7 µM)	14.6 (≈ 29.9 µM)
C#CCOc1ccc(CCNC(=O)C(NS(=O)(=O)N(C)C)c2ccc(Cl)c(Cl)c2)cc1OC (stereo not given)	19.2 (≈ 37.3 µM)	51.5 (≈ 100 µM)
C#CCOc1ccc(CCNC(=O)C(OCC#C)c2ccccc2)cc1OC (stereo not given)	0.5 (≈ 1.32 µM)	1.3 (≈ 3.44 µM)
C#CCOc1ccc(CCNC(=O)C(NS(=O)(=O)N(C)C)c2ccc(F)cc2)cc1OC (stereo not given)	45.7 (≈ 98.6 µM)	78.3 (≈ 169 µM)
C#CCOc1ccc(CCNC(=O)C(OCC#C)C2CCCCC2)cc1OC (stereo not given)	47.6 (≈ 124 µM)	5.3 (≈ 13.8 µM)
C#CCOc1ccc(CCNC(=O)C(OCC#C)c2ccc(C)c(Cl)c2)cc1OC (stereo not given)	2.4 (≈ 5.63 µM)	1.5 (≈ 3.52 µM)
C#CCOc1ccc(CCNC(=O)C(OCC#C)c2ccc(C=C)cc2)cc1OC (stereo not given)	3.3 (≈ 8.18 µM)	2 (≈ 4.96 µM)
C#CCOc1ccc(CCNC(=O)C(OCC#C)c2ccc(Cl)c(Cl)c2)cc1OC (stereo not given)	4.8 (≈ 10.8 µM)	3.4 (≈ 7.62 µM)
C#CCOc1ccc(CCNC(=O)C(OCC#C)c2ccc(Br)cc2)cc1OC (stereo not given)	3.4 (≈ 7.45 µM)	2.6 (≈ 5.7 µM)
C#CCOc1ccc(CCNC(=O)C(OCC#C)c2ccc(C)cc2)cc1OC (stereo not given)	9.7 (≈ 24.8 µM)	5.2 (≈ 13.3 µM)
C#CCOc1ccc(CCNC(=O)C(OCC#C)c2ccc3c(c2)OCCO3)cc1OC (stereo not given)	16.7 (≈ 38.3 µM)	2.2 (≈ 5.05 µM)
C#CCOc1ccc(CCNC(=O)C(COCc2ccccc2)OCC#C)cc1OC (stereo not given)	0.3 (≈ 0.712 µM)	20.4 (≈ 48.4 µM)
C#CCOc1ccc(CCNC(=O)C(OCC#C)c2cccc(Cl)c2)cc1OC (stereo not given)	3.7 (≈ 8.98 µM)	2.4 (≈ 5.83 µM)
C#CCOc1ccc(CCNC(=O)C(NS(=O)(=O)N(C)C)c2ccc(C(F)(F)F)cc2)cc1OC (stereo not given)	3.4 (≈ 6.62 µM)	5.8 (≈ 11.3 µM)
C#CCOc1ccc(CCNC(=O)C(OCC#C)c2ccc(CCCC)cc2)cc1OC (stereo not given)	25.9 (≈ 59.7 µM)	10.4 (≈ 24 µM)

Structure (SMILES)	EC80 (Phytophthora infestans) [µg/mL]	EC80 (Plasmopara viticola) [µg/mL]
C#CCOc1ccc(CCNC(=O)C(OCC#C)c2cccc(C(F)(F)F)c2)cc1OC (stereo not given)	5 (≈ 11.2 µM)	3.8 (≈ 8.53 µM)
C#CCOc1ccc(CCNC(=O)C(OCC#C)c2ccc(SC)cc2)cc1OC (stereo not given)	7.6 (≈ 17.9 µM)	5.3 (≈ 12.5 µM)
C#CCOc1ccc(CCNC(=O)C(NS(=O)(=O)N(C)C)c2ccc(OCC)cc2)cc1OC (stereo not given)	24.7 (≈ 50.4 µM)	35 (≈ 71.5 µM)
C#CCOc1ccc(CCNC(=O)C(Cc2ccc(Cl)cc2)OCC#C)cc1OC (stereo not given)	26.3 (≈ 61.7 µM)	18.6 (≈ 43.7 µM)
C#CCOc1ccc(CCNC(=O)C(OCC#C)c2ccc(C)c(C)c2)cc1OC (stereo not given)	3.2 (≈ 7.89 µM)	1.6 (≈ 3.95 µM)
C#CCOc1ccc(CCNC(=O)C(OCC#C)c2ccc(CCC)cc2)cc1OC (stereo not given)	4.4 (≈ 10.5 µM)	1.7 (≈ 4.05 µM)
C#CCOc1ccc(CCNC(=O)C(OCC#C)c2ccc(C(F)(F)F)cc2)cc1OC (stereo not given)	8 (≈ 18 µM)	11.6 (≈ 26 µM)
C#CCOc1ccc(CCNC(=O)C(OCC#C)c2ccccc2Cl)cc1OC (stereo not given)	81.1 (≈ 197 µM)	> 200
C#CCOc1ccc(CCNC(=O)C(OCC#C)c2ccc(COC)cc2)cc1OC (stereo not given)	2.6 (≈ 6.17 µM)	13.8 (≈ 32.7 µM)
C#CCOc1ccc(CCNC(=O)C(OCC#C)c2cc(C)cc(C)c2)cc1OC (stereo not given)	41.9 (≈ 103 µM)	56.4 (≈ 139 µM)
C#CCOc1ccc(CCNC(=O)C(NS(=O)(=O)N(C)C)c2ccccc2C)cc1OC (stereo not given)	> 200	> 200
C#CCOc1ccc(CCNC(=O)C(OCC#C)c2cccc(C)c2)cc1OC (stereo not given)	6.4 (≈ 16.3 µM)	1.7 (≈ 4.34 µM)
C#CCOc1ccc(CCNC(=O)C(OCC#C)c2ccc(OC)cc2)cc1OC (stereo not given)	2.3 (≈ 5.64 µM)	1.6 (≈ 3.93 µM)
C#CCOc1ccc(CCNC(=O)C(NS(=O)(=O)N(C)C)c2ccc(C)cc2)cc1OC (stereo not given)	2.5 (≈ 5.44 µM)	3.2 (≈ 6.96 µM)
C#CCOc1ccc(CCNC(=O)C(NS(=O)(=O)N(C)C)c2ccc(OC(F)(F)F)cc2)cc1OC (stereo not given)	18.8 (≈ 35.5 µM)	46.4 (≈ 87.6 µM)
C#CCOc1ccc(CCNC(=O)C(OCC#C)c2ccc(C(C)C)cc2)cc1OC (stereo not given)	6.1 (≈ 14.5 µM)	2.8 (≈ 6.67 µM)
C#CCOc1ccc(CCNC(=O)C(NS(=O)(=O)N(C)C)c2ccccc2)cc1OC (stereo not given)	81.2 (≈ 182 µM)	28.5 (≈ 64 µM)
C#CCOc1ccc(CCNC(=O)C(NS(=O)(=O)N(C)C)c2ccc(C(C)(C)C)cc2)cc1OC (stereo not given)	143 (≈ 285 µM)	20.2 (≈ 40.3 µM)
C#CCOc1ccc(CCNC(=O)C(OCC#C)c2cccnc2)cc1OC (stereo not given)	186 (≈ 492 µM)	> 200
C#CCOc1ccc(CCNC(=O)C(OCC#C)c2ccc(Cl)cc2)cc1OC (stereo not given) [MANDIPROPAMID]	0.1 (≈ 0.243 µM)	1.2 (≈ 2.91 µM)
